SMILES strings stand for the structures.

What is called EC50 is the midpoint of the concentration-response curve. Broadly, the CC50 is the concentration that lowers cell viability or growth by half. As a reminder, the IC50 is the point on the concentration scale where inhibition reaches its midpoint.

A short description of data set [1]: Selectivity index, […] for human GS4.1 cells. In outline: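 Both values come from GS4.1 replicon cells treated 72 h with two-fold serial dilutions (top 75 μM). EC50 was from NS4A ELISA with a four-parameter sigmoidal fit. CC50 was from a tetrazolium-based Aqueous One cell proliferation readout.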
The subject of data set [2] is Yellow fever virus. The data set can be described thus: Antiviral activity against Yellow fever virus 17D Stamaril Pasteur J07B01 infected in hamster BHK21 cells assessed as inhibition of virus-induced cytopathogenicity after 3 to 4 days by MTT assay. Type of data set: functional, cell-based. The conditions noted are these: Stamaril Pasteur J07B01, BHK-21. In outline: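 Host cells were seeded in 96-well plates at 3×10^4 cells/well (MDBK) or 5×10^4 cells/well (BHK-21) and grown to confluent monolayers overnight. They were infected at m.o.i. 0.01 in maintenance MEM with 0.5% inactivated FBS. Serial compound dilutions were added after 1 h. Viability was read by MTT after 3–4 days at 37 °C. EC50 was taken by linear regression against untreated controls. Mean of three determinations.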
On the technique in general: Damage to the host cells serves as the signal in cytopathic effect assays.

Data set [3] deals with HepG2. The data set can be described thus: Cytotoxicity against human HepG2 cells after 96 hrs by MTT assay. The conditions noted are these: HepG2, 96 h. Type of data set: functional. An outline of the steps:
(§1)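 Cells were seeded at 1×10^5 cells/mL: leukaemia/lymphoma lines in RPMI-1640, solid tumour and fibroblast lines in specific media, all with 10% FCS. Serial compound dilutions were applied for 96 h at 37 °C, 5% CO2, under conditions allowing controls at least three rounds of multiplication. Viability was read by MTT. CC50 by linear regression. Mean of three determinations.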
(In general: Tetrazolium dyes change colour on reduction, which living cells bring about.)

In data set [4] the test system is CCRF-SB. The data set can be described thus: Cytotoxicity against human CCRF-SB cells after 96 hrs by MTT assay. Type of data set: functional. An outline of the steps:
as §1

The subject of data set [5] is SK-MES-1. The data set can be described thus: Cytotoxicity against human SKMES1 cells after 96 hrs by MTT assay. The conditions noted are these: SK-MES-1, 96 h. The data set is classed as functional. In outline: as §1
Data set [6] in a line: Inhibition of Bovine viral diarrhea virus 1-NADL recombinant NS5B Cdelta 21 RNA dependent RNA polymerase expressed in Escherichia coli (DE3) using GTP as substrate preincubated for 30 mins before substrate addition measured after 120 mins by fluorescence assay.
Data set [7] in a line: Cytotoxicity against human CRL7065 cells after 96 hrs by MTT assay. Type of data set: cell-based, CRL-7065. An outline of the steps: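 Foreskin fibroblasts seeded at 1×10^5 cells/mL in specific medium with 10% FCS and antibiotics; serial compound dilutions, 37 °C, 5% CO2, 96 h, under conditions allowing untreated controls at least three rounds of multiplication. MTT read-out; concentration reducing proliferation by 50% by linear regression versus untreated controls; three independent determinations.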

Data set [8] can be described thus: Cytotoxicity against human MRC5 cells after 96 hrs by MTT assay. The data set is classed as cell-based. In outline:
as §1

A short description of data set [9]: Cytotoxicity against african green monkey Vero 76 cells after 48 to 96 hrs by crystal violet staining. The conditions noted are these: chlorocebus sabaeus. The data set is classed as cell-based. In outline: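 Vero-76 cells were seeded at 4×10^5 cells/mL in D-MEM with L-glutamine, kanamycin and 10% FBS, then exposed to serial compound dilutions at 37 °C, 5% CO2 for 48–96 h. Viability was read by crystal violet staining. 50% cytotoxic concentration by linear regression relative to untreated controls; mean of three independent determinations.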

Take `O=[N+]([O-])c1ccc(-c2nc3cc4cccnc4c(Cl)c3[nH]2)cc1`: the “Selectivity Index” value in [1] was determined as 4. Besides, the EC50 in [2] is above 100 µM. Also, the CC50 is 10.3 µM in [3], above 100 µM in [4], above 100 µM in [5] and above 100 µM in data set [9]. The half-inhibitory concentration (IC50) in [6] stood at 0.06 µM. The 50% cytotoxic concentration (CC50) at 96 h in data set [7] and in [8] was above 100 µM throughout.

These data come from ChEMBL document CHEMBL1938334, “Quinoline tricyclic derivatives. Design, synthesis and evaluation of the antiviral activity of three new classes of RNA-dependent RNA polymerase inhibitors” (Bioorg Med Chem, 2011).
